High-throughput results: PubChem, several laboratories
DTT redox prof: compounds producing H2O2 with reducing agent – biochemical, NIH compound library profiling, artefact control for MLSCN library redox annotation, primary screen; 200,000 tested, 0.03% active; activation, % at 10 µM; DTT-dependent redox cycling H2O2, phenol red/HRP absorbance; 100% = 100 µM peroxide control, 0% = buffer;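 active = activation of at least 50% relative to the plate's high and low controls in the primary single-dose screen; inactive = activation below 50%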;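 also: compound incubated with DTT at 0.8 mM final as the reducing agent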
Hep lipid drop: inhibitors of hepatocyte lipid droplet formation, primary screen, imaging, high-throughput imaging, BODIPY stain; AML12 mouse hepatocytes, oleate lipid droplets; inhibition, % at 6.5 µM; 240,000 tested, 0.4% active; AID 1656, 2009;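 active = lipid droplet intensity inhibited by at least 50%, with more than 500 cells counted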
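Assay system: AML12 mouse liver cells | Compound: 6.5 µM single-point dosing | Schedule: Overnight exposure | Technique: Fluorescence imaging, 20x objective, two fields per well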
T cruzi inh: inhibitors of intracellular T. cruzi growth, primary screen, luminescence, NIH3T3 host cells | T. cruzi beta-gal in NIH3T3, 90 h | inhibition, % (test concentration not listed) | 300,000 tested, 1.4% active;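 active = mean inhibition across valid replicates above about 55%, limit read from the data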;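 also: signal also drops with host cell toxicity which is not excluded here; 0% = plate median of DMSO wells and 100% = zero luminescence signal; higher percent means less beta-gal luminescence so fewer parasites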
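Incubation – ≥90 h infection period, 3 h prior cell attachment · System – NIH/3T3 fibroblasts plus reporter T. cruzi · Doses – compound pinned at 50 nL/well, DMSO · Read-out basis – percent inhibition of parasite-derived β-gal signal · Signal – luminescent β-galactosidase signal after 60 min lysis · Also added – 5000 T. cruzi trypomastigotes/well · Medium – Low-serum DMEM with 2% FBS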
MPTP block: mitochondrial permeability transition pore inhibitors, primary screen, biochemical, isolated mouse mitochondria, absorbance. Ca2+ swelling absorbance, 30 min. inhibition, % at 10 µM. AID 602449, 2012. 360,000 tested, 1.4% active;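 active = inhibition of 50% or more, scaled per plate between neutral and stimulator controls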;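 also: 0% = DMSO wells given calcium and 100% = 1 mM EGTA wells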
L major viab: Leishmania major promastigote growth inhibition, primary screen; Leishmania major promastigotes, resazurin fluorescence viability; inhibition, % at 10 µM; 200,000 tested, 9% active; in the data active = inhibition above about 50%;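 also: promastigotes grown with compound for 44 hours at 28 °C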
* marks the source's active call; other numbers are inactive results; x = not tested or not shown. Many of the other results were omitted from the sample, so hits are more common in it than they were.

SMILES	DTT redox prof	Hep lipid drop	T cruzi inh	MPTP block	L major viab
OC(c1ccc(CN2CCCCC2)cc1)c1ncc(-c2ccccc2F)[nH]1 (centres undefined)	x	x	x	0	x
CC(=O)Nc1ccc(-c2csc(Nc3ccc(Cl)cn3)n2)cc1	0	3	28	1	59*
COc1ccc(C(=O)C2CCCN(Cc3cnc(N4CCOCC4)s3)C2)c(OC)c1 (centres undefined)	0	-11	61*	0	84*
CC(C)OCCCNC(=O)Cn1ccc2cc(S(=O)(=O)N3CCCCC3)ccc21	x	-4	5	-2	x
c1ccc(C[C@H]2CNCCN2CC2(c3ccccc3)CC2)cc1	x	x	8	8	x
CCOC(=O)C1=C(C)n2c(s/c(=C/c3cccc([N+](=O)[O-])c3)c2=O)=NC1c1ccc(O)c(OC)c1 (centres undefined)	0	-11	70*	-1	100*
COc1ccc(NC2CCCN(C(=O)CCc3ccncc3)C2)cc1OC (centres undefined)	x	12	1	1	x
CCOC(=O)N1CCN(C(=O)c2ccc(Oc3ccc([N+](=O)[O-])cc3)cc2)CC1	-1	4	-2	2	-3
O=C(Nc1ncc(Cc2ccccc2Cl)s1)C1=NCCN1	0	-2	0	0	73*
O=C(N/N=C/c1ccc(Cl)cc1)c1cc(-c2cccnc2)nc2ccccc12	0	-107	-30	1	98*
CC(C)C(Nc1ccc(S(=O)(=O)N2CCOCC2)cc1[N+](=O)[O-])C(=O)O (centres undefined)	-2	-10	1	-1	-3
COc1ccc(/C=C2/C(=O)N(Cc3ccccc3)N=C2C)cc1	0	-19	-8	0	0
C#CCn1c(O)c(N=NC(=O)CNC(=O)c2cccnc2)c2ccccc21	x	0	-1	-2	x
CCC(NC(=O)c1ccc([N+](=O)[O-])cc1[N+](=O)[O-])c1ccccc1 (centres undefined)	0	-3	58*	1	92*
Cc1ccc(C(C)(C)C)c(OCCCn2ccnc2)c1	0	-18	34	12	43
O=C(c1ccc(N2CCC3(CC2)OCCO3)c([N+](=O)[O-])c1)N1CCOCC1	0	10	-14	-1	-4
O=C(c1cccc([N+](=O)[O-])c1)N1CCN(c2cccc(Cl)c2)CC1	0	2	-4	0	33
CCOC(=O)c1ccc2ncc(C(=O)OCC)c(NCCCN3CCOCC3)c2c1	-3	x	37	0	60*
COc1ccc(-c2nc(-c3ccccc3)c(-c3cccs3)[nH]2)cc1OC	0	7	18	3	66*
O=C(O)CC(=O)Nc1cc(Cl)ccc1O	0	13	26	-1	1
CN1Cc2c(N3CCOCC3)nc(SCc3ccccc3)c(C#N)c2CC1(C)C	-1	x	58*	1	36
CN1CCN(C2=C(Cl)C(=O)N(CCc3ccccc3)C2=O)CC1	2	0	14	1	93*
CN(C)S(=O)(=O)N1CCN(CC(O)COc2ccc(C(=O)c3ccccc3)cc2)CC1 (centres undefined)	-3	2	3	9	93*
Cc1nn2c(C(F)(F)F)cc(-c3ccc(Cl)cc3)nc2c1C(=O)N1CCOCC1	0	x	x	0	92*
CSc1nc2n(n1)C(c1cccs1)C1=C(CCCC1=O)N2 (centres undefined)	0	-1	3	-3	-8
SMILES	DTT redox prof	Hep lipid drop	T cruzi inh	MPTP block	L major viab
O=[N+]([O-])c1cccc(S(=O)(=O)N2CCC(c3nc(-c4ccncc4)no3)CC2)c1	1	3	61*	0	-7
O=C(N/N=C/c1ccc[nH]1)c1sc2ccccc2c1Cl	-4	x	69*	30	99*
COc1cc(OC)cc(C(=O)Nc2ccc(N3CCN(C(=O)c4cccs4)CC3)cc2)c1	x	8	26	-2	x
O=C(Cn1c(C(=O)N2CCc3ccccc3C2)cc2sccc21)c1ccccc1	2	x	37	0	61*
CC1CCCCC1NC(=O)/C(C#N)=C/c1ccc(OCC(N)=O)cc1 (centres undefined)	0	1	9	1	64*
COc1ccc(NC(=O)CN(C)C(=O)c2c(-c3c(F)cccc3Cl)noc2C)cc1	x	x	5	-2	x
CCCn1c(NCc2ccccc2NS(=O)(=O)c2ccc(C)cc2)nc2ccccc21	0	0	43	44	96*
COc1ccc(/C=N/NC(=O)CSCC(=O)Nc2ccccc2)cc1	x	x	-5	2	x
COC(=O)C[C@@H]1C[C@@H]2c3cc(NS(=O)(=O)c4ccccc4)ccc3O[C@@H]2[C@@H](CO)O1	x	x	x	-1	x
CC(C)C(=O)N1CCN(c2ccccc2NC(=O)c2ccc([N+](=O)[O-])o2)CC1	x	-30	56*	-1	x
Fc1cccc(F)c1-n1c(CN2CCCC2)csc1=S	-2	-12	-4	0	10
CCOC(=O)CNc1nc(C(C)(C)C)nc2c1nnn2Cc1ccccc1Cl	0	x	61*	4	3
CCOc1cc(C2CC(=O)c3c(ccc4ccccc34)N2)ccc1O (centres undefined)	-4	x	-1	1	36
COc1ccc(C(=O)NCc2ccc(C)cc2)cc1S(=O)(=O)N1CCCc2ccccc21	0	-9	39	2	99*
COc1cc(CNCCc2ccccc2)cc(Cl)c1OCc1ccccc1	-1	13	37	6	91*
Cn1cccc1Cc1nnc(SCC(=O)Nc2ccc3c(c2)OCO3)n1CCc1ccccc1	-2	9	-6	0	3
Fc1ccccc1N1CCN(C2CCCN(Cc3cccc(C(F)(F)F)c3)C2)CC1 (centres undefined)	x	-6	72*	9	x
CN(C)CCC(=O)c1ccc2c(c1)OCO2	-4	x	4	3	98*
COC(=O)C1=CN(C2CCCCC2)C=C(C(=O)OC)C1c1ccc2c(c1)OCO2	0	-16	62*	0	21
C=CCc1ccccc1OCC(CN1CCCCC1)OC(C)=O (centres undefined)	2	-9	8	-1	65*
O=C(Cc1ccc(S(=O)(=O)N2CCCC2)s1)Nc1nc2c(s1)CCCC2	-3	-14	-8	1	85*
Fc1ccccc1SCc1nnc(-c2ccccc2Br)o1	-1	1	17	0	6
Cc1ccc(NC(=S)NCC(C)C)cc1	0	-1	-16	-1	78*
CCN(CC)C(=O)CNc1ccc(C(F)(F)F)cc1[N+](=O)[O-]	0	-16	1	4	-1
Cc1ccccc1C(=O)N[C@H](C(=O)Nc1ccc(Cl)c(Cl)c1)C(C)C	0	-44	18	23	9
O=C(Nc1ccc(Cl)cc1)/C(=C/c1cccc(O)c1)c1nc2ccccc2s1	0	40	30	5	100*
